# Measured values collected from several papers.
# Lines come from different studies, so protocols differ.
# RET M918T: Proto-oncogene tyrosine-protein kinase receptor Ret (RET, Homo sapiens, UniProt P07949, M918T)
# RET V804L: Proto-oncogene tyrosine-protein kinase receptor Ret (RET, Homo sapiens, UniProt P07949, V804L)
# RET V804M: Proto-oncogene tyrosine-protein kinase receptor Ret (RET, Homo sapiens, UniProt P07949, V804M)
# RET: Proto-oncogene tyrosine-protein kinase receptor Ret (RET, Homo sapiens, UniProt P07949)
SMILES,target,test,conditions,remaining binding
COc1ncc2cc3ccccc3nc2c1C#N,RET M918T,"cell-free assay, competition with immobilised ligand",5 µM,96%
FC(F)(F)c1ccc2c(c1)nc(-c1cccnc1)n2C1CC1,RET V804L,"cell-free assay, competition with immobilised ligand",1 µM,81%
CN1CCN(c2ccc(Nc3nccc(-c4ccccc4)n3)cc2C(F)(F)F)CC1,RET M918T,binding,10 µM,27%
C[C@@H](c1ccc(-n2cnc3c(N)ncnc32)cc1)N1CCc2nn(C)c(Cc3ccccc3)c2C1=O,RET V804L,"binding, competition with immobilised ligand",0.1 µM,99%
Cc1cc(C)c(-n2ccn3nc(-c4cccnc4)cc23)cc1NC(=O)c1cc(C#N)cc(S(F)(F)(F)(F)F)c1,RET V804M,"cell-free assay, competition with immobilised ligand",0.1 µM,94.5%
C=CC(=O)N1CCC(C(=O)NCC(=O)N2CCN(c3nc(-c4cnc(N)nc4C(F)F)nc(N4CCOCC4)n3)CC2)CC1,RET V804M,"binding, competition with immobilised ligand",1 µM,100%
c1cnn2ncc(-c3ccnc(N4CCC45COC5)n3)c2c1,RET M918T,binding,1 µM,97%
CCN1CCN(Cc2ccc(C(=O)Nc3ccc(C)c(Oc4ccc5c(c4)CC(=O)N5)c3)cc2C(F)(F)F)CC1,RET,"binding, competition with immobilised ligand",1 µM,14%
O=C(NCC1CCOCC1)c1n[nH]cc1NC(=O)c1c(F)cccc1F,RET V804M,"binding, competition with immobilised ligand",1 µM,90%
Cn1nc(C(F)(F)F)cc1-c1cnc(N2CCc3cc(S(=O)(=O)Nc4c(F)cc(Cl)cc4F)cc(N4CCCC4=O)c32)nc1,RET V804M,"cell-free assay, competition with immobilised ligand",1 µM,98%
F[C@@H]1CCN(c2nccc(-c3cnn4ncccc34)n2)C1,RET M918T,binding,1 µM,100%
O=C(c1ccc(Nc2ncc(Cl)c(-c3cc4ccccc4s3)n2)cc1)N1CCC(N2CCCC2)CC1,RET,"binding, competition with immobilised ligand",1 µM,25%
CN(C)c1ncc(F)c(-c2cnn3ncccc23)n1,RET,binding,1 µM,97%
CCCCN(CCCC)C(=O)CN1C[C@@H](c2cc(OC)c3c(c2)OCO3)[C@H](C(=O)O)[C@H]1CC(C)(C)CCC,RET V804L,"cell-free assay, competition with immobilised ligand",1 µM,100%
N[C@H]1CCN(c2nccc(-c3cnn4ncccc34)n2)C1,RET V804L,binding,1 µM,93%
COc1cnc(Nc2cccc(S(N)(=O)=O)c2)nc1N1CCN(c2ccccc2)C(=O)C1,RET V804L,"binding, competition with immobilised ligand",1 µM,98%
C[C@@H]1CCN(c2nccc(-c3cnn4ncccc34)n2)C1,RET V804L,binding,1 µM,100%
C[C@@H]1CN(c2cc(-c3nn(C)c4ccc(OC5(C)CC5)cc34)ncn2)C[C@H](C)O1,RET V804L,"cell-free assay, competition with immobilised ligand",1 µM,72%
O=C(c1ccc(Nc2nccc(-c3cc4ccccc4s3)n2)cc1)N1CCC(N2CCCC2)CC1,RET M918T,"binding, competition with immobilised ligand",1 µM,83%
COCCOc1nc(-c2ccc(Cl)nc2)nc2c1CN(C(=O)c1ncn3ccccc13)CC2,RET V804M,"cell-free assay, competition with immobilised ligand",0.1 µM,89%
O=C(NCCCN1CCOCC1)c1ccc(Nc2nccc(-c3cc4ccccc4s3)n2)cc1,RET V804L,"binding, competition with immobilised ligand",1 µM,100%
CN(c1nccc(-c2cnn3ncccc23)n1)C1CC1,RET V804L,binding,1 µM,100%
Cc1c(NC(=O)c2cc(C(N)=O)nc3cc(F)ccc23)c(C(F)(F)F)nn1Cc1ccc(C(C)(C)C)cc1,RET V804M,"cell-free assay, competition with immobilised ligand",1 µM,100%
